From ChEMBL document CHEMBL5724801, “EUbOPEN Chemogenomics Library - Multiplex” (2024)
Several values for one entry are separate records, joined by “and”; a condition that tells them apart may be missing. Equal entries are not always repeated.

Columns and labels:
U2OS = test: Multiplex assay against U2OS; format: toxicity, cell-based; settings: human
Method in brief: (§1)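 Cells were classed with CellPathfinder machine-learning gating, first as Hoechst high-intensity objects or normal cells, then (normal cells) as healthy, pyknosed or fragmented nuclei, and finally (pyknosed cells) as mitotic or apoptotic. Staining of live cells at seeding used Hoechst33342, BioTracker Green Microtubule Cytoskeleton Dye, MitoTracker Red and Annexin V Alexa Fluor 680, with imaging on a CQ1 microscope at 37°C and 5% CO2 after compound addition. Tubulin, mitochondrial-mass and membrane-permeability phenotypes are per cents of healthy-nucleus cells.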

HEK-293T = test: Multiplex assay against HEK293T; format: toxicity, cell-based; settings: human; method in brief: as §1
[1] = 12 h, 1 µM, compound concentration 1 uM
[2] = 12 h, 10 µM, compound concentration 10 uM
[3] = 24 h, 1 µM, compound concentration 1 uM
[4] = 24 h, 10 µM, compound concentration 10 uM
[5] = 48 h, 1 µM, compound concentration 1 uM
[6] = 48 h, 10 µM, compound concentration 10 uM

## Cc1nc2ccc(Oc3ccc(F)cc3)cc2c(=O)n1C[C@H]1CCCN(C(C)C)C1.Cl
U2OS; [1]
  Population Apoptotic (%): 83% and 60%
  Population Fragmented Nuclei (%): 25% and 14%
  Population Healthy Nuclei (%): 64% and 81%
  Population Hoechst High Intensity Objects (%): 3% and 1%
  Population Membrane Permeable-Phenotype (%): 9% and 17%
  Population Mitochondria Different-Phenotype (%): 3% and 7%
  Population Mitotic Cells (%): 16% and 40%
  Population Normal (%): 96% and 98%
  Population Pyknosed Nuclei (%): 10% and 4%
  Population Tubulin-Different-Phenotype (%): 7% and 9%
  Total Cell Count: 244 and 125
U2OS; [2]
  Population Apoptotic (%): 65% and 78%
  Population Fragmented Nuclei (%): 25% and 24%
  Population Healthy Nuclei (%): 59% and 58%
  Population Hoechst High Intensity Objects (%): 3% and 4%
  Population Membrane Permeable-Phenotype (%): 58% and 25%
  Population Mitochondria Different-Phenotype (%): 61% and 75%
  Population Mitotic Cells (%): 35% and 21%
  Population Normal (%): 96% and 95%
  Population Pyknosed Nuclei (%): 15% and 17%
  Population Tubulin-Different-Phenotype (%): 63% and 47%
U2OS; [3]
  Population Apoptotic (%): 78% and 80%
  Population Fragmented Nuclei (%): 23% and 21%
  Population Healthy Nuclei (%): 65% and 71%
  Population Hoechst High Intensity Objects (%): 4% and 2%
  Population Membrane Permeable-Phenotype (%): 7% and 11%
  Population Mitochondria Different-Phenotype (%): 5% and 9%
  Population Mitotic Cells (%): 21% and 20%
  Population Normal (%): 95% and 97%
  Population Pyknosed Nuclei (%): 10% and 6%
  Population Tubulin-Different-Phenotype (%): 4% and 8%
  Total Cell Count: 276 and 146
U2OS; [4]
  Population Apoptotic (%): 77% and 76%
  Population Fragmented Nuclei (%): 25% and 22%
  Population Healthy Nuclei (%): 57% and 52%
  Population Hoechst High Intensity Objects (%): 4% and 6%
  Population Membrane Permeable-Phenotype (%): 37% and 22%
  Population Mitochondria Different-Phenotype (%): 63% and 62%
  Population Mitotic Cells (%): 22% and 23%
  Population Normal (%): 95% and 93%
  Population Pyknosed Nuclei (%): 16% and 24%
  Population Tubulin-Different-Phenotype (%): 47% and 40%
U2OS; [5]
  Population Apoptotic (%): 84% and 93%
  Population Fragmented Nuclei (%): 19%
  Population Healthy Nuclei (%): 69% and 72%
  Population Hoechst High Intensity Objects (%): 1% and 0%
  Population Membrane Permeable-Phenotype (%): 7%
  Population Mitochondria Different-Phenotype (%): 5%
  Population Mitotic Cells (%): 15% and 6%
  Population Normal (%): 98% and 99%
  Population Pyknosed Nuclei (%): 10% and 7%
  Population Tubulin-Different-Phenotype (%): 4% and 6%
  Total Cell Count: 371 and 213
U2OS; [6]
  Population Apoptotic (%): 77% and 88%
  Population Fragmented Nuclei (%): 29%
  Population Healthy Nuclei (%): 54% and 51%
  Population Hoechst High Intensity Objects (%): 5% and 8%
  Population Membrane Permeable-Phenotype (%): 29% and 27%
  Population Mitochondria Different-Phenotype (%): 36% and 41%
  Population Mitotic Cells (%): 22% and 11%
  Population Normal (%): 94% and 91%
  Population Pyknosed Nuclei (%): 16% and 19%
  Population Tubulin-Different-Phenotype (%): 23% and 35%
HEK-293T; [1]
  Population Apoptotic (%): 40% and 61%
  Population Fragmented Nuclei (%): 7% and 5%
  Population Healthy Nuclei (%): 80% and 70%
  Population Membrane Permeable-Phenotype (%): 0%
  Population Mitochondria Different-Phenotype (%): 50% and 69%
  Population Mitotic Cells (%): 60% and 38%
  Population Normal (%): 93% and 72%
  Population Pyknosed Nuclei (%): 11% and 24%
  Population Tubulin-Different-Phenotype (%): 42% and 34%
  Total Cell Count: 381 and 204
HEK-293T; [2]
  Population Apoptotic (%): 54% and 61%
  Population Fragmented Nuclei (%): 7% and 8%
  Population Healthy Nuclei (%): 78% and 74%
  Population Hoechst High Intensity Objects (%): 17% and 20%
  Population Membrane Permeable-Phenotype (%): 0%
  Population Mitochondria Different-Phenotype (%): 81% and 94%
  Population Mitotic Cells (%): 45% and 38%
  Population Normal (%): 82% and 79%
  Population Pyknosed Nuclei (%): 13% and 17%
  Population Tubulin-Different-Phenotype (%): 76% and 73%
  Total Cell Count: 405 and 310
HEK-293T; [3]
  Population Apoptotic (%): 31% and 37%
  Population Fragmented Nuclei (%): 11%
  Population Healthy Nuclei (%): 80% and 72%
  Population Membrane Permeable-Phenotype (%): 0%
  Population Mitochondria Different-Phenotype (%): 36% and 52%
  Population Mitotic Cells (%): 68% and 62%
  Population Normal (%): 95% and 77%
  Population Pyknosed Nuclei (%): 8% and 16%
  Population Tubulin-Different-Phenotype (%): 27% and 20%
  Total Cell Count: 553 and 281
HEK-293T; [4]
  Population Apoptotic (%): 49% and 68%
